In ChEMBL document CHEMBL3525963, “Tissue distribution and elimination of [14C]apixaban in rats” (Drug Metab Dispos, 2011):

What was measured:
Design in all cases: dose 5 mg/kg, dosed compound name [14C]-apixaban, route oral
Conditions in all cases: in vivo
Rattus norvegicus [1] = experiment: Biodistribution in male Sprague-Dawley rat brown fat at 5 mg/kg, po administered as single dose measured after 24 hrs; type: ADME, organism-based, Brown adipose tissue
In short: (§1)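 Fasted male SD rats (225-252 g) each received one oral gavage dose of [14C]apixaban, 5 mg/kg (100 μCi/kg), in 0.5% Tween 80/Labrafil vehicle. One rat was killed per time point, from 0.5 to 168 h. Frozen carcasses were cut into 40 µm sagittal whole-body sections and read by QWBA phosphor imaging against [14C]glucose calibrants. Results are in µg apixaban eq/g; BLQ <0.037 µg eq/g.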

Pancreas [2] = experiment: Biodistribution in pregnant Sprague-Dawley rat pancreas at 5 mg/kg, po administered as single dose measured after 4 hrs; type: ADME, organism-based
Rattus norvegicus [3] = experiment: Biodistribution in pregnant Sprague-Dawley rat salivary gland at 5 mg/kg, po administered as single dose measured after 4 hrs; type: ADME, organism-based
Rattus norvegicus [4] = experiment: Biodistribution in female Sprague-Dawley rat brown fat at 5 mg/kg, po administered as single dose measured after 8 hrs; type: ADME, organism-based, Brown adipose tissue
In short: (§2)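 [14C]apixaban (20 μCi/mL in dosing solution) in 0.5% Tween 80 in Labrafil given by oral gavage to fasted female rats, 206-213 g, at 100 μCi/kg. One rat per time point was euthanized and snap-frozen. Sagittal 40 µm whole-body sections were read by QWBA phosphor imaging against [14C]glucose standards. Results are in µg eq apixaban/g, with LLOQ 0.037 μg eq/g.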

Harderian gland [5] = experiment: Biodistribution in pregnant Sprague-Dawley rat harderian gland at 5 mg/kg, po administered as single dose measured after 24 hrs; type: ADME, organism-based
In short: (§3)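 Fasted pregnant SD rats (n=6, 270-319 g) each received one oral gavage dose of [14C]apixaban, 5 mg/kg (100 μCi/kg), in 0.5% Tween 80/Labrafil. One rat was killed at each of 0.5, 1, 4, 8, 24 and 48 h. Carcasses were frozen in hexane/dry ice, cut into 40 µm sagittal sections, exposed to phosphor plates and quantified against [14C]glucose standards as µg eq/g. LLOQ was 0.037 µg eq/g.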

Heart [6] = experiment: Biodistribution in pregnant Sprague-Dawley rat heart at 5 mg/kg, po administered as single dose measured after 0.5 hrs; type: ADME, organism-based
Liver [7] = experiment: Biodistribution in pregnant Sprague-Dawley rat liver at 5 mg/kg, po administered as single dose measured after 1 hr; type: ADME, organism-based; in short: as §3
Adrenal gland [8] = experiment: Biodistribution in pregnant Sprague-Dawley rat adrenal gland at 5 mg/kg, po administered as single dose measured after 24 hrs; type: ADME, organism-based; in short: as §3
Rattus norvegicus [9] = experiment: Biodistribution in female Sprague-Dawley rat bone marrow at 5 mg/kg, po administered as single dose measured after 1 hr; type: ADME, organism-based; in short: as §2
Adrenal gland [10] = experiment: Biodistribution in pregnant Sprague-Dawley rat adrenal gland at 5 mg/kg, po administered as single dose measured after 8 hrs; type: ADME, organism-based
Brain = experiment: Biodistribution in pregnant Sprague-Dawley rat brain at 5 mg/kg, po administered as single dose measured after 1 hr; type: ADME, organism-based
Heart [11] = experiment: Biodistribution in female Sprague-Dawley rat heart at 5 mg/kg, po administered as single dose measured after 24 hrs; type: ADME, organism-based
In short: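 Quantitative whole-body autoradiography was run after a single 5 mg/kg (100 μCi/kg) oral gavage to fasted female or pregnant SD rats, one rat per time point. Carcasses were frozen in hexane/dry ice, and 40 µm sagittal sections were dried at −20°C for at least 48 h. Sections were exposed to a phosphor plate alongside [14C]glucose standards (0.001–6.5 µCi/g). Results are µg eq/g, with LLOQ 0.037 µg eq/g.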

Harderian gland [12] = experiment: Biodistribution in male Sprague-Dawley rat harderian gland at 5 mg/kg, po administered as single dose measured after 8 hrs; type: ADME, organism-based
In short: (§4)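 [¹⁴C]Apixaban given by oral gavage at 5 mg/kg (100 μCi/kg) in 0.5% Tween 80 in Labrafil (1.0 mg/mL dosing solution) to rats fasted overnight through 4 h post-dose. One rat per time point; carcass frozen in hexane/dry ice. Quantitative whole-body autoradiography used 40 µm sagittal sections and a phosphor imaging plate calibrated with [¹⁴C]glucose standards (0.001–6.5 μCi/g). Read-out in µg eq apixaban/g; LLOQ 0.037 μg eq/g.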

Rattus norvegicus [13] = experiment: Biodistribution in fetal kidney of pregnant Sprague-Dawley rat at 5 mg/kg, po administered as single dose measured after 8 hrs; type: ADME, organism-based; in short: as §3
Liver [14] = experiment: Biodistribution in pregnant Sprague-Dawley rat liver at 5 mg/kg, po administered as single dose measured after 48 hrs; type: ADME, organism-based; in short: as §3
Pancreas [15] = experiment: Biodistribution in female Sprague-Dawley rat pancreas at 5 mg/kg, po administered as single dose measured after 0.5 hrs; type: ADME, organism-based; in short: as §4
Rattus norvegicus [16] = experiment: Biodistribution in male Sprague-Dawley rat pituitary gland at 5 mg/kg, po administered as single dose measured after 72 hrs; type: ADME, organism-based; in short: as §1
Muscle tissue = experiment: Biodistribution in male Sprague-Dawley rat muscle at 5 mg/kg, po administered as single dose measured after 8 hrs; type: ADME, organism-based
In short: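 [14C]apixaban (1.0 mg/mL, 20 μCi/mL) in 0.5% Tween 80 in Labrafil, given by oral gavage at 100 μCi/kg to male rats (225-252 g) fasted overnight through 4 h post-dose. One rat per time point. Carcasses frozen in hexane/dry ice and cut into 40 µm sagittal sections. QWBA read on phosphor plates against [14C]glucose standards, reported as µg eq/g. LLOQ 0.037 µg eq/g.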

Rattus norvegicus [17] = experiment: Biodistribution in pregnant Sprague-Dawley rat salivary gland at 5 mg/kg, po administered as single dose measured after 48 hrs; type: ADME, organism-based
In short: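 Pregnant SD rats (270-319 g) were fasted overnight and given one oral gavage of 5 mg/kg (100 μCi/kg) in 0.5% Tween 80 in Labrafil. One rat was euthanized per time point (0.5, 1, 4, 8, 24, 48 h) and the carcass frozen. 40 µm sagittal sections were phosphor-imaged against [14C]glucose standards and results reported as µg eq/g; LLOQ 0.037 µg eq/g.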

Rattus norvegicus [18] = experiment: Biodistribution in fetal liver of pregnant Sprague-Dawley rat at 5 mg/kg, po administered as single dose measured after 24 hrs; type: ADME, organism-based; in short: as §3
Rattus norvegicus [19] = experiment: Biodistribution in pregnant Sprague-Dawley rat amnion at 5 mg/kg, po administered as single dose measured after 48 hrs; type: ADME, organism-based; in short: as §3
Blood = experiment: AUC (0 to t) in pregnant Sprague-Dawley rat blood at 5 mg/kg, po administered as single dose; type: ADME, organism-based
Rattus norvegicus [20] = experiment: Biodistribution in pregnant Sprague-Dawley rat brown fat at 5 mg/kg, po administered as single dose measured after 24 hrs; type: ADME, organism-based, Brown adipose tissue; in short: as §3
Thymus = experiment: Biodistribution in female Sprague-Dawley rat thymus at 5 mg/kg, po administered as single dose measured after 4 hrs; type: ADME, organism-based; in short: as §4
Spleen = experiment: Biodistribution in female Sprague-Dawley rat spleen at 5 mg/kg, po administered as single dose measured after 8 hrs; type: ADME, organism-based; in short: as §4
Pancreas [21] = experiment: Biodistribution in male Sprague-Dawley rat pancreas at 5 mg/kg, po administered as single dose measured after 72 hrs; type: ADME, organism-based; in short: as §1

With `COc1ccc(-n2nc(C(N)=O)c3c2C(=O)N(c2ccc(N4CCCC[14C]4=O)cc2)CC3)cc1` the Radiolabel recovery (Rattus norvegicus [1]) was “Not sampled as not visualised in autoradiograph”, the Radiolabel recovery (Pancreas [2]) was 0.99 ugequiv/g and the Radiolabel recovery (Rattus norvegicus [3]) was 1.03 ugequiv/g. For the same molecule, the Radiolabel recovery (Rattus norvegicus [4]) was 0.17 ugequiv/g, the Radiolabel recovery (Harderian gland [5]) was “Not detected assumed BLQ” and the Radiolabel recovery (Heart [6]) was 0.68 ugequiv/g. For the same molecule, the Radiolabel recovery (Liver [7]) was 7.38 ugequiv/g, the Radiolabel recovery (Adrenal gland [8]) was “Not sampled as not visualised in autoradiograph” and the Radiolabel recovery (Rattus norvegicus [9]) was 0.41 ugequiv/g. For the same molecule, the Radiolabel recovery (Adrenal gland [10]) was 0.18 ugequiv/g, the Radiolabel recovery (Brain) was 0.06 ugequiv/g and the Radiolabel recovery (Heart [11]) was “Not detected assumed BLQ”. The Radiolabel recovery (Harderian gland [12]) was 0.12 ugequiv/g, the Radiolabel recovery (Rattus norvegicus [13]) was “Not sampled as not visualised in autoradiograph” and the Radiolabel recovery (Liver [14]) was “Not detected assumed BLQ”. For the same molecule, the Radiolabel recovery (Pancreas [15]) was 0.43 ugequiv/g, the Radiolabel recovery (Rattus norvegicus [16]) was “Not detected assumed BLQ” and the Radiolabel recovery (Muscle tissue) was 0.06 ugequiv/g. The Radiolabel recovery (Rattus norvegicus [17]) was “Not detected assumed BLQ”, the Radiolabel recovery (Rattus norvegicus [18]) was “Not sampled as not visualised in autoradiograph” and the Radiolabel recovery (Rattus norvegicus [19]) was “Not sampled as not visualised in autoradiograph”. The AUCt (Blood) was 6980 ngequiv.hr/g, the Radiolabel recovery (Rattus norvegicus [20]) was “Not detected assumed BLQ” and the Radiolabel recovery (Thymus) was 0.3 ugequiv/g. The Radiolabel recovery (Spleen) was 0.13 ugequiv/g and the Radiolabel recovery (Pancreas [21]) was “Not detected assumed BLQ”.
